Test results published in ChEMBL document CHEMBL1141214, “Use of structure-based drug design approaches to obtain novel anthranilic acid acyl carrier protein synthase inhibitors” (J Med Chem, 2005).
Converted amounts (≈) assume the structure as drawn. “And” between values parts separate entries of the source, which are not always exact repeats. Equal entries are not always repeated.

Key:
[1] = molecular target: T1, Holo-[acyl-carrier-protein] synthase (Bacillus subtilis (strain 168), UniProt P96618); assay: Inhibitory activity against Bacillus subtilis AcpS by HTRF assay
T1 sequence (P96618 whole entry): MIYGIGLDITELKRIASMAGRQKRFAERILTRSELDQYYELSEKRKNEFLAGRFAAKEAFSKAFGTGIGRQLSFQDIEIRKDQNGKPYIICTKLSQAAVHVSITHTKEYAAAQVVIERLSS

Streptococcus pneumoniae = assay: Inhibitory activity against penicillin-resistant Streptococcus pneumoniae penR; type: functional
Summary of the method: (§1)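 Broth microdilution per NCCLS in Mueller-Hinton II broth; serial compound dilutions inoculated to 10⁵ CFU/mL, incubated 18–22 h at 35 °C in ambient air. MIC taken as lowest concentration completely inhibiting visible growth (unaided eye).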

Staphylococcus aureus = assay: Inhibitory activity against methicillin-resistant Staphylococcus aureus MRSA; type: functional; summary of the method: as §1
Escherichia coli = assay: Inhibitory activity against Escherichia coli; type: functional
Summary of the method: (§2)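 Broth microdilution per NCCLS in Mueller-Hinton II broth; serial dilutions in microtiter wells, inoculum 10⁵ CFU/mL, 100 μL final. Incubated 18–22 h at 35 °C in ambient air. MIC taken as lowest concentration giving complete visible growth inhibition by unaided eye.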

Bacillus subtilis = assay: Inhibitory activity against Bacillus subtilis 168; type: functional; summary of the method: as §2
Candida albicans = assay: Inhibitory activity against Candida albicans; type: functional; summary of the method: as §2
Enterococcus faecalis = assay: Inhibitory activity against vancomycin-resistant Enterococcus faecalis VRE; type: functional; summary of the method: as §1

SMILES | IC50 [1] | MIC (Streptococcus pneumoniae) | MIC (Staphylococcus aureus) | MIC (Escherichia coli) | MIC (Bacillus subtilis) | MIC (Candida albicans) | MIC (Enterococcus faecalis)
O=C(O)c1cc(Cl)ccc1NC(=O)c1cccc2c1-c1ccccc1C2=O | 821 nM and 820 nM | – | – | – | – | – | –
CSC(Cc1ccc(Cl)cc1)C(=O)Nc1ccc(Cl)cc1C(=O)O (configuration not stated) | 1430 nM and 1400 nM | 64 µg/mL (≈ 167 µM) | 64 µg/mL (≈ 167 µM) | > 128 µg/mL | 64 µg/mL (≈ 167 µM) | > 128 µg/mL | 128 µg/mL (≈ 333 µM)
C/C(=C\c1ccc(Cl)cc1)C(=O)Nc1cc(Cl)ccc1C(=O)O | 32300 nM | 32 µg/mL (≈ 91.4 µM) | 32 µg/mL (≈ 91.4 µM) | > 128 µg/mL | 32 µg/mL (≈ 91.4 µM) | > 128 µg/mL | 64 µg/mL (≈ 183 µM)
NS(=O)(=O)c1cc(C(=O)O)c(NCc2ccco2)cc1Cl [FUROSEMIDE] | 12700 nM | – | – | – | – | – | –
CC(Cc1ccccc1)C(=O)Nc1ccc(Cl)cc1C(=O)O (configuration not stated) | 2830 nM and 2800 nM | – | – | – | – | – | –
